The list is not random: actives were taken first. Their share in the collection is about 1.3%.
LEDGF integ inh: blockers of LEDGF/p75-dependent integrase strand transfer – biochemical, TR-FRET, high throughput, primary screen; HIV-1 integrase (with human LEDGF/p75); TR-FRET IN-LEDGF/p75 DNA integration, Eu/Cy5; inhibition, % at 3.7 µM; actives 0.64% (n = 370,000); AID 743269, 2014;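 active = inhibition above the screen-wide mean plus 3 SD, cut at about 13% in these data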;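 also: signal is the Cy5 over europium emission ratio at 671 and 618 nm; 0% = plate median of compound wells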
TDP2 absorb: human TDP2 enzyme inhibitors, primary screen, biochemical, epi absorbance, recombinant enzyme. AID 720702, 2013. inhibition, % at 12.8 µM. actives 0.34% (n = 370,000). Tyrosyl-DNA phosphodiesterase 2 (Homo sapiens), O95551. T5PNP hydrolysis, p-nitrophenol absorbance 415 nm;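 active = inhibition above the mean of all tested compounds plus 3 SD, set per campaign, cut at about 25% in these data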;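 also: 0% = DMSO with enzyme and 100% = buffer with substrate but no TDP2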
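Assay system: recombinant human TDP2 / Reagent: T5PNP substrate at 5 mM, a TopII-DNA adduct mimic / Measured by: epi absorbance from released p-nitrophenol / Evaluation: % inhibition relative to enzyme-containing and enzyme-free wells / Control set: enzyme-free and DMSO wells / Replicates: each compound tested once, singlicate / Schedule: enzyme reaction with compound for 2 h at 37 °C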
ASAP1 GAP inh: inhibitors of human ASAP1 ArfGAP activity, primary screen, biochemical, fluorescence polarization. Arf-GAP with SH3 domain, ANK repeat and PH domain-containing protein 1 (Homo sapiens), …. ASAP1-stimulated ARF1 GTP hydrolysis, GDP FP detection. inhibition, % at 16.5 µM. actives 0.19% (n = 360,000); in the data active = inhibition above about 25%;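 also: 0% = vehicle with enzyme and substrate and 100% = no enzyme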
Casp6 inh: human caspase-6 inhibitors, primary screen, biochemical, VEID-R110 fluorescence, single point, set 2 | P55212 | purified caspase-6, Z-VEID-R110 cleavage fluorescence | inhibition, % at 12.5 µM | actives 0.53% (n = 350,000);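 active = mean inhibition across replicates at least about 35%, with every replicate also reaching that limit, limit read from the data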;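 also: 0% = median of neutral control wells and 100% = no fluorescence left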
Target sequence (P55212 24-179 limits assumed): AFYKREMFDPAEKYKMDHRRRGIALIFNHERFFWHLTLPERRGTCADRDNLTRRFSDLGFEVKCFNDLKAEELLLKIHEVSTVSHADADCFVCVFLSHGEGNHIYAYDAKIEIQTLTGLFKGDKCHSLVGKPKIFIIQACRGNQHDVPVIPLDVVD
Target sequence (P55212 194-293 limits assumed): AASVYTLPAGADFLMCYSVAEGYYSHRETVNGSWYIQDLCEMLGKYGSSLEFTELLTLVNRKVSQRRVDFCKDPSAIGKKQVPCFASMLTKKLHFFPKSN
ARFGAP1 inhibitor: inhibitors of rat ARFGAP1 GAP activity, primary screen, biochemical, fluorescence polarization, GDP tracer. ADP-ribosylation factor GTPase-activating protein 1 (Rattus norvegicus), Q62848. Arfgap1-stimulated ARF1 GTP hydrolysis, GDP FP detection. inhibition, % at 16.5 µM. actives 0.26% (n = 360,000). AID 651572, 2012;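 active = inhibition above a per-plate limit, mean inhibition of low control wells plus 3 SD, cut at about 25% in these data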;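 also: 0% = DMSO wells with enzyme and 100% = wells lacking Arfgap1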
Target sequence (Q62848 1-136 limits assumed): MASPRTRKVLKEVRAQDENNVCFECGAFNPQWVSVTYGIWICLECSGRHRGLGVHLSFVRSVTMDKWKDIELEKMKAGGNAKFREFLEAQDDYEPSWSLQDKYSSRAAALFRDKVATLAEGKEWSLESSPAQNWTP
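System: truncated rat Arfgap1 GAP domain / Medium: HEPES-based buffer, pH 7.5 / Also added: N-terminally truncated human ARF1-GTP substrate / Incubation: enzyme reaction 120 min at 25 °C after 20 min preincubation / Measured by: FP of antibody-bound GDP Alexa 633 tracer, ex 620/em 688 nm / Replicates: singlicate, each compound tested once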
ASAP1 inh confirm: ASAP1 GAP activity inhibitors, confirmation, biochemical, fluorescence polarization, human, triplicate; shares compounds with ASAP1 GAP inh; ASAP1-stimulated Arf1 GTPase, GDP fluorescence polarization; inhibition, % at 16.5 µM; actives 37% (n = 620); AID 624431, 2012;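 active = mean inhibition over triplicates exceeds the hit threshold derived for the earlier primary screening run, cut at about 25% in these data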
Active calls of the source: *; / = no result shown.

SMILES	LEDGF integ inh	TDP2 absorb	ASAP1 GAP inh	Casp6 inh	ARFGAP1 inhibitor	ASAP1 inh confirm
N/C(=N\N=C\c1ccnc2ccccc12)SC1CC(=O)N(c2ccc(Br)cc2)C1=O (stereo unspecified)	2	-1	61*	/	11	88*
Cc1ccccc1NC(=O)c1cccc(N2C(=O)C3C4CC(C(Br)C4Br)C3C2=O)c1 (stereo unspecified)	4	-8	28*	1	8	6
COc1ccccc1CNc1nc(C)c(C(C)=O)s1	5	-1	12	2	1	/
COc1ccc(Cl)cc1NC(=O)COC(=O)c1cc(C)oc1C	-3	-2	25*	-5	6	16
O=C(NCC1CCCO1)c1cccnc1NCc1ccc(F)cc1 (stereo unspecified)	1	1	0	4	9	/
CSCCC(NC(=O)c1ccccc1Br)C(=O)NCc1ccc(F)cc1 (stereo unspecified)	0	5	-1	0	-9	/
Cn1c(SCC(=O)NC2CCCC2)nc2c(c1=O)SCC2	-7	-26	28*	17	17	10
O=C(O)C1C2C=CC(C2)C1C(=O)NCCCN1CCCC1=O (stereo unspecified)	2	0	-9	1	11	/
CC(C)NC(=O)Nc1cccc2c1O[C@H](CN(C)S(=O)(=O)c1ccc(F)cc1)[C@@H](C)CN([C@H](C)CO)C2=O	4	5	16	1	7	/
O=C(COC(=O)C1CC2CCCC(C1)C2=O)NC1CCCCC1 (stereo unspecified)	4	-12	26*	2	7	-3
CCN(CC)C(=O)C1CCCN(c2ccc([N+](=O)[O-])cc2)C1 (stereo unspecified)	2	-22	-5	1	-4	/
Cc1cc(Nc2cc(Cl)nc(Sc3ccc(NC(=O)C4CC4)cc3)n2)n[nH]1	-5	-4	30*	-1	18	22
Oc1ccc2ccccc2c1CN1CCOCC1	-4	-3	-7	2	8	/
O=C(Nc1ccc2ccccc2c1)C(=O)C1C(=O)Nc2ccccc21 (stereo unspecified)	4	1	25*	5	-11	-4
COc1ccc(-n2c3nc4ccccc4nc3c3c(=N)oc(C)nc32)cc1	2	1	30*	/	12	10
COc1ccccc1NS(=O)(=O)c1ccc(C)c(C(=O)Nc2cc(C)on2)c1	1	4	26*	-2	2	7
COc1cc(-c2cc(NC=O)c3ncc(-c4ccc(C(C)=O)cc4)n3c2)cc(OC)c1OC	-1	6	13	4	12	/
CCc1ccc(CCOc2ccc(CC3SC(=O)NC3=O)cc2)nc1 (stereo unspecified)	0	-4	25*	3	12	3
CO[C@@H]1CN(C)C(=O)c2ccc(NC(=O)C3CCOCC3)cc2OC[C@@H](C)N(Cc2nccs2)C[C@H]1C	/	/	/	-1	/	/
COC(=O)/C(C(C)=O)=C(\C=C\N(C)C)N(C)C	0	-5	-7	1	-7	/
O=C(N/N=C/c1c(O)ccc2ccccc12)c1cccc(C(F)(F)F)c1	-5	-3	27*	/	8	24
CCOc1ccc(NC(=O)c2ccc3c(=O)n4c(nc3c2)CCCCC4)cc1	0	7	15	-2	-7	/
COC(=O)[C@H](CC(C)C)N1Cc2nnn(CC3CCCCC3)c2-c2cc(F)ccc2S1(=O)=O	1	7	/	/	/	/
O=C(Nc1ccc(CSc2ccccc2)cc1)c1ccco1	0	-2	25*	1	3	7
CCc1cc(=O)oc2cc(OC(C)C(=O)O)c(Cl)cc12 (stereo unspecified)	0	2	27*	/	2	-6
SMILES	LEDGF integ inh	TDP2 absorb	ASAP1 GAP inh	Casp6 inh	ARFGAP1 inhibitor	ASAP1 inh confirm
C/C(=N\N=C(/N)SC1CC(=O)N(c2ccccc2)C1=O)c1cccs1 (stereo unspecified)	0	-13	-8	/	3	/
Cc1ccc2ccccc2c1C(O)c1ncc(-c2ccc(Cl)cc2)[nH]1 (stereo unspecified)	2	-10	11	1	18	/
O=C(Nc1ccc(Nc2ccncc2)cc1)c1ccc(Nc2ccnc3ccc([N+](=O)[O-])cc23)cc1	0	8	46*	0	77*	75*
O=C(NCC1CCCO1)c1coc2nc3ccccc3nc12 (stereo unspecified)	1	-2	-12	/	0	/
Cc1cc(C)c2c(c1)NC(C(=O)O)C1CC=CC21 (stereo unspecified)	31*	7	38*	64*	30*	35*
Fc1ccc(Nc2nc(-c3ccncc3)nc3ccccc23)cc1F	0	-10	38*	-2	6	36*
O=C(COC(=O)c1cnccn1)NC1CCCc2ccccc21 (stereo unspecified)	3	8	48*	1	-6	4
CC(C)CC(=O)NC(=S)Nc1ccc(NC(=O)c2cccs2)cc1	1	-7	25*	/	6	4
CCCc1nc2ccc(NC(=O)c3cccs3)cc2c(=O)n1Cc1ccccc1Cl	-2	-8	13	-2	-3	/
CC(C)c1cc(CN2CCN(C3CCCC3)C(CCO)C2)[nH]n1 (stereo unspecified)	-1	6	-6	-6	-4	/
O=C(NN1C(=O)c2ccccc2NC1c1ccccn1)c1ccccc1 (stereo unspecified)	2	9	-5	/	3	/
CCN1C(=O)[C@H]2[C@H]3CN=C(SCc4ccc(C(=O)OC)cc4)N3[C@@](CC)(C(=O)OC)[C@H]2C1=O	2	-2	1	-1	10	/
CCOc1ccc(CCNC(=O)CN2C(=O)NC(CCSC)C2=O)cc1OCC (stereo unspecified)	-1	0	28*	0	11	5
Cc1noc(C)c1COc1cccc(C(=O)OCC(=O)NC(=O)c2ccc(OC(F)F)cc2)c1	-1	1	30*	-2	18	24
COc1ccc(C(=O)NCC(=O)N2CCCC(C(F)(F)F)C2)cc1OC (stereo unspecified)	0	10	11	-130	-5	/
C[C@@H](NS(=O)(=O)c1ccc(Br)cc1F)[C@@H](O)c1ccccc1	3	-8	-3	2	-5	/
Cc1ccc2oc(-c3ccc(NC(=O)c4cccnc4)cc3)nc2c1	6	5	5	/	6	/
O=C(CSc1nnnn1Cc1ccccc1)Nc1cccc(F)c1	1	-4	-10	-1	11	/
CO[C@@H]1CN(C)C(=O)c2ccc(NC(=O)C3CCOCC3)cc2OC[C@@H](C)N(CC2CCOCC2)C[C@H]1C	/	/	/	0	/	/
